Five molecules from ChEMBL document CHEMBL1148762, “Lysosome and HER3 (ErbB3) selective anticancer agent kahalalide F: semisynthetic modifications and antifungal lead-exploration studies” (J Med Chem, 2007) can be followed below.

SMILES strings stand for the structures. Converted amounts (≈) assume the structure as drawn.

For one test, the system named is Aspergillus fumigatus. Description: Antimicrobial activity against Aspergillus fumigatus ATCC 90906. It is filed as functional, organism-based.
Another test concerns Candida albicans. Put plainly: Antimicrobial activity against Candida albicans ATCC 90028. It is filed as functional, organism-based.
Test [1] deals with Mycobacterium intracellulare. Description: Antimicrobial activity against Mycobacterium intracellular ATCC 23068. The test is classed as functional, organism-based.
A further test concerns Cryptococcus neoformans. Put plainly: Antimicrobial activity against Cryptococcus neoformans ATCC 90113. It is filed as functional, organism-based.
In test [2] the test system is Fusarium oxysporum. Description: Antimicrobial activity against Fusarium oxysporum at 30 uM after 48 hrs by microtiter assay. The test is classed as functional. In short, it runs like this: (§1)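 96-well microdilution broth assay with conidia (3 × 10^5 conidia/mL, harvested from 7-day PDA cultures and filtered) against F. oxysporum, F. proliferatum and F. solani at 0.3, 3 and 30 µM. Plates were held at 24 ± 1 °C under a 12 h photoperiod. Growth was read at 620 nm at 24, 48 and 72 h and reported as percent inhibition from mean absorbance with standard error.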

In test [3] the test system is Fusarium oxysporum. Put plainly: Antimicrobial activity against Fusarium oxysporum at 3 uM after 48 hrs by microtiter assay. The test is classed as functional. The gist of the method: as §1
The subject of test [4] is Fusarium oxysporum. Description: Antimicrobial activity against Fusarium oxysporum at 30 uM after 72 hrs by microtiter assay. It is filed as functional. The gist of the method:
as §1

The test system of test [5] is Fusarium oxysporum. Description: Antimicrobial activity against Fusarium oxysporum at 3 uM after 72 hrs by microtiter assay. The test is classed as functional. In short, it runs like this: as §1
The test system of test [6] is Fusarium proliferatum. Put plainly: Antimicrobial activity against Fusarium proliferatum at 0.3 uM after 48 hrs by microtiter assay. It is filed as functional. In short, it runs like this: as §1
Test [7] concerns Fusarium oxysporum. Description: Antimicrobial activity against Fusarium oxysporum at 0.3 uM after 48 hrs by microtiter assay. The test is classed as functional. In short, it runs like this: as §1
For test [8], the system named is Fusarium proliferatum. Description: Antimicrobial activity against Fusarium proliferatum at 3 uM after 48 hrs by microtiter assay. The test is classed as functional. In short, it runs like this:
as §1

Test [9] concerns Fusarium proliferatum. Put plainly: Antimicrobial activity against Fusarium proliferatum at 30 uM after 72 hrs by microtiter assay. The test is classed as functional. In short, it runs like this:
as §1

Test [10] relates to Fusarium proliferatum. Put plainly: Antimicrobial activity against Fusarium proliferatum at 0.3 uM after 72 hrs by microtiter assay. It is filed as functional. In short, it runs like this: as §1
Test [11] relates to Fusarium solani. Description: Antimicrobial activity against Fusarium solani at 30 uM after 72 hrs by microtiter assay. The test is classed as functional. The gist of the method:
as §1

Test [12] concerns Fusarium proliferatum. Put plainly: Antimicrobial activity against Fusarium proliferatum at 3 uM after 72 hrs by microtiter assay. The test is classed as functional. The gist of the method: as §1
For test [13], the system named is Fusarium solani. Description: Antimicrobial activity against Fusarium solani at 30 uM after 48 hrs by microtiter assay. It is filed as functional. The gist of the method: as §1
In test [14] the test system is Fusarium solani. Description: Antimicrobial activity against Fusarium solani at 0.3 uM after 48 hrs by microtiter assay. The test is classed as functional. In short, it runs like this:
as §1

Test [15] deals with Fusarium solani. Description: Antimicrobial activity against Fusarium solani at 3 uM after 72 hrs by microtiter assay. It is filed as functional. The gist of the method:
as §1

For test [16], the system named is Fusarium solani. Put plainly: Antimicrobial activity against Fusarium solani at 0.3 uM after 72 hrs by microtiter assay. The test is classed as functional. The gist of the method:
as §1

In test [17] the test system is Fusarium solani. Description: Antimicrobial activity against Fusarium solani at 3 uM after 48 hrs by microtiter assay. The test is classed as functional. The gist of the method: as §1
Test [18] has as its system Fusarium proliferatum. Put plainly: Antimicrobial activity against Fusarium proliferatum at 30 uM after 48 hrs by microtiter assay. It is filed as functional. In short, it runs like this: as §1
Test [19] relates to Fusarium oxysporum. Put plainly: Antimicrobial activity against Fusarium oxysporum at 0.3 uM after 72 hrs by microtiter assay. The test is classed as functional. The gist of the method:
as §1

With `C/C=C1\NC(=O)[C@H](Cc2ccccc2)NC(=O)[C@@H](C(C)C)NC(=O)[C@@H]([C@@H](C)CC)NC(=O)[C@H](NC(=O)[C@H](NC(=O)[C@H](CCCNCc2ccc(F)cc2)NC(=O)[C@H]2CCCN2C(=O)[C@H](NC(=O)[C@@H](NC(=O)[C@@H](NC(=O)[C@H](NC(=O)CCCC(C)C)C(C)C)[C@@H](C)O)C(C)C)C(C)C)[C@@H](C)CC)[C@@H](C)OC(=O)[C@H](C(C)C)NC1=O`, the IC50 is more than 12.6 µM with Aspergillus fumigatus, more than 12.6 µM with Candida albicans, more than 20 µM in [1] and 3.77 µM in the test on Cryptococcus neoformans.
With `C/C=C1\NC(=O)[C@H](Cc2ccccc2)NC(=O)[C@@H](C(C)C)NC(=O)[C@@H]([C@@H](C)CC)NC(=O)[C@H](NC(=O)[C@H](NC(=O)[C@H](CCCNCc2ccncc2)NC(=O)[C@H]2CCCN2C(=O)[C@H](NC(=O)[C@@H](NC(=O)[C@@H](NC(=O)[C@H](NC(=O)CCCC(C)C)C(C)C)[C@@H](C)O)C(C)C)C(C)C)[C@@H](C)CC)[C@@H](C)OC(=O)[C@H](C(C)C)NC1=O`, the 50% inhibitory concentration (IC50) in the test with Aspergillus fumigatus was 4.26 µM; in the test with Candida albicans, 4.19 µM; in test [1], more than 20 µM; in the test with Cryptococcus neoformans, 2.12 µM.
`C/C=C1\NC(=O)[C@H](Cc2ccccc2)NC(=O)[C@@H](C(C)C)NC(=O)[C@@H]([C@@H](C)CC)NC(=O)[C@H](NC(=O)[C@H](NC(=O)[C@H](CCCNC(=O)c2cc3ccc(N(CC)CC)cc3oc2=O)NC(=O)[C@H]2CCCN2C(=O)[C@H](NC(=O)[C@@H](NC(=O)[C@@H](NC(=O)[C@H](NC(=O)CCCC(C)C)C(C)C)[C@@H](C)O)C(C)C)C(C)C)[C@@H](C)CC)[C@@H](C)OC(=O)[C@H](C(C)C)NC1=O`: the half-inhibitory concentration (IC50) (in the test with Aspergillus fumigatus; in the test with Candida albicans; in test [1]; with Cryptococcus neoformans) was more than 11.6 µM in each case.
Take `O=C(O)c1cn(C2CC2)c2cc(N3CCNCC3)c(F)cc2c1=O` [CIPROFLOXACIN]: in test [1], the midpoint of inhibition, the IC50, lay at 0.42 µM; the minimal bactericidal concentration (MBC) is more than 1 µM; the MIC was 1 µM (≈ 0.331 µg/mL).
For the molecule `C/C=C1\NC(=O)[C@H](Cc2ccccc2)NC(=O)[C@@H](C(C)C)NC(=O)[C@@H]([C@@H](C)CC)NC(=O)[C@H](NC(=O)[C@H](NC(=O)[C@H](CCCN)NC(=O)[C@H]2CCCN2C(=O)[C@H](NC(=O)[C@@H](NC(=O)[C@@H](NC(=O)[C@H](NC(=O)CCCC(C)C)C(C)C)C(C)=O)C(C)C)C(C)C)[C@@H](C)CC)[C@@H](C)OC(=O)[C@H](C(C)C)NC1=O`, the inhibition at 30 µM came out at 91.9% with Fusarium oxysporum [2]; 82.2% in the test with Fusarium oxysporum [4]; 73.2% in the test with Fusarium proliferatum [9]; 85.5% with Fusarium solani [11]; 90.6% with Fusarium solani [13]; 92.7% in the test with Fusarium proliferatum [18]. The inhibition at 3 µM in the test with Fusarium oxysporum [3] is 1.8%; in the test with Fusarium oxysporum [5], 0%; in the test on Fusarium proliferatum [8], 5%; in the test on Fusarium proliferatum [12] it was 0%; with Fusarium solani [15], 0%; in the test with Fusarium solani [17] it was 0%. In addition, the MFC is more than 20 µM against Aspergillus fumigatus, more than 20 µM against Candida albicans and 20 µM (≈ 29.5 µg/mL) with Cryptococcus neoformans. The MIC is more than 20 µM in the test with Aspergillus fumigatus, more than 20 µM against Candida albicans, more than 20 µM in test [1] and 10 µM (≈ 14.8 µg/mL) against Cryptococcus neoformans. Moreover, the inhibition at 0.3 µM in the test with Fusarium proliferatum [6] amounted to 1.8%; in the test on Fusarium oxysporum [7] it was 1.8%; in the test with Fusarium proliferatum [10], 0%; in the test on Fusarium solani [14], 0%; with Fusarium solani [16], 0%; in the test on Fusarium oxysporum [19] it was 0%. This molecule also gave a minimum bactericidal concentration (MBC) in [1] of more than 20 µM.

Broadly, the IC50 is the concentration at which inhibition is half-maximal. In general, MBC refers to the lowest tested concentration that kills the bacteria rather than only halting them. Read a low MBC as more potent killing. The term MIC denotes the smallest concentration in the dilution series that meets the test's criterion for growth inhibition. In general, inhibition refers to the share of the control response that was lost under treatment. A low value points to a weak effect.
